Screening results from PubChem BioAssay.
M5 PAM: positive allosteric modulators of human muscarinic M5 receptor. P08912. CHO-K1 hM5, Fluo-8 calcium, ACh EC20 PAM; 0% = ACh EC20, 100% = ACh EC100. activation, % at 3 µM. 360,000 compounds, 0.3% hits. AID 624038;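 active = activation above the run cutoff, the mean activation of all test compounds plus 3 SD, cut at about 18% in these data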
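system = human M5 receptor in CHO-K1 cells | reagent = EC20 acetylcholine as agonist stimulus | compound dosing = single-point, 3 µM nominal | incubation = Fluo-8 loading 80 min at 37 °C plus 30 min room temperature | detection = Fluo-8 calcium dye fluorescence, kinetic read | benchmarks = low control EC20 acetylcholine (0%), high control EC100 acetylcholine (100%)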
CHRM4 PAM: positive allosteric modulators of human muscarinic M4 receptor; 360,000 compounds, 0.4% hits; AID 624126; activation, % at 3 µM; CHO-K1 hM4/Gqi5, Fluo-8 calcium fluorescence, ACh EC20; 0% = ACh EC20, 100% = maximal ACh; P08173;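 active = activation above its plate's cutoff, the mean activation of sample wells plus 3 SD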
Target sequence (P08173 whole entry, looked up): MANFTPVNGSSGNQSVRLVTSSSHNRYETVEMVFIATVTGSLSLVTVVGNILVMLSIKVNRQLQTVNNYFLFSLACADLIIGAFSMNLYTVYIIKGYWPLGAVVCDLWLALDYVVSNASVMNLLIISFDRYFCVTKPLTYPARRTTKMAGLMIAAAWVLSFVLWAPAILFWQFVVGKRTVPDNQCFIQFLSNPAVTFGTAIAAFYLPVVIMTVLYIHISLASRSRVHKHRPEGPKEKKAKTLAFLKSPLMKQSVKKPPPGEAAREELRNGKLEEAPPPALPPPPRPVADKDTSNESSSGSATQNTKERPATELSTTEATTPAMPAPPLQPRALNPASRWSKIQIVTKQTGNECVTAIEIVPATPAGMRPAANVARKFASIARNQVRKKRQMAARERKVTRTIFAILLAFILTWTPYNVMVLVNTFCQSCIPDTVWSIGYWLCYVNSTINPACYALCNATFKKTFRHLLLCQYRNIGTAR
M5 ag: agonists of human muscarinic M5 receptor (CHRM5); CHO-K1 hM5 cells, Fluo-8 calcium fluorescence; 0% DMSO wells, 100% maximal acetylcholine response; activation, % at 3 µM; 360,000 compounds, 0.19% hits; AID 624037;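 active = activation above the run's mean over test compounds plus 3 SD, cut at about 23% in these data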;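 also: signal is peak over basal fluorescence ratio across the kinetic read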
CHRM4 antagonist: antagonists of human muscarinic M4 receptor (CHRM4); P08173; inhibition, % at 3 µM; 360,000 compounds, 0.73% hits; CHO-hM4 cells, ACh EC80, Fluo-8 calcium fluorescence;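 active = inhibition above its plate's cutoff, the mean inhibition of sample wells plus 3 SD, cut at about 27% in these data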
M4 ag: CHRM4 agonism in calcium assay | CHO-K1 hM4/Gqi5, Fluo-8 calcium fluorescence; vehicle 0%, full acetylcholine response 100% | 360,000 compounds, 0.14% hits | P08173 | activation, % at 3 µM;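 active = activation above the run mean over all test wells plus 3 SD, cut at about 32% in these data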;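 also: peak over basal fluorescence ratio per well then scaled between controls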
CHRM5 antagonist: CHRM5 antagonism in calcium assay | inhibition, % at 3 µM | 360,000 compounds, 0.59% hits | CHO-hM5 cells, Fluo-8 calcium fluorescence, ACh EC80;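 active = inhibition above a per-plate cutoff, the mean of that plate's test compounds plus 3 SD, cut at about 27% in these data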
A number is an active result. Shown are actives, neighbours in structure and some others; about 1.8% of the full set was active somewhere.

What do the screens show for `Cn1nnnc1SCCNC(=O)C1CCC(=O)N(Cc2ccc(Cl)cc2)C1` (configuration not stated)?
M5 PAM: 19; CHRM4 PAM: inactive; M5 ag: inactive; CHRM4 antagonist: inactive; M4 ag: inactive; CHRM5 antagonist: inactive

Results for COc1ccc(CCNC(=O)CSc2nn3c(=O)c(C)nnc3s2)cc1OC ?
M5 PAM: inactive; CHRM4 PAM: 17; M5 ag: inactive; CHRM4 antagonist: inactive; M4 ag: inactive; CHRM5 antagonist: inactive

What do the screens show for `Cc1cc(/C=C2\C(=N)N3N=C(c4ccco4)SC3=NC2=O)c(C)n1Cc1ccccc1`?
M5 PAM: inactive; CHRM4 PAM: inactive; M5 ag: inactive; CHRM4 antagonist: inactive; M4 ag: inactive; CHRM5 antagonist: inactive

What do the screens show for `Cc1ccc(NC(=O)C2CCN(S(=O)(=O)c3ccc4c(c3)NC(=O)C(C)S4)CC2)cc1C` (configuration not stated)?
M5 PAM: inactive; CHRM4 PAM: inactive; M5 ag: inactive; CHRM4 antagonist: inactive; M4 ag: inactive; CHRM5 antagonist: 36

Results for COc1ccc(/C=N\NC(=O)c2ccc([N+](=O)[O-])cc2)cc1COc1c(F)c(F)cc(F)c1F ?
M5 PAM: inactive; CHRM4 PAM: inactive; M5 ag: inactive; CHRM4 antagonist: inactive; M4 ag: inactive; CHRM5 antagonist: 27.1

How did COc1ccc(-n2nnc3c(=O)n(CC(=O)N4CCCc5ccccc54)cnc32)cc1 do in these assays?
M5 PAM: inactive; CHRM4 PAM: inactive; M5 ag: inactive; CHRM4 antagonist: inactive; M4 ag: inactive; CHRM5 antagonist: inactive

How did N#Cc1ccccc1S(=O)(=O)N1CCN(C(=O)CN(Cc2ccco2)Cc2cccs2)CC1 do in these assays?
M5 PAM: inactive; CHRM4 PAM: inactive; M5 ag: inactive; CHRM4 antagonist: inactive; M4 ag: inactive; CHRM5 antagonist: inactive

What do the screens show for `COC(=O)CSc1nnc([C@H](Cc2ccccc2)NC(=O)OC(C)(C)C)o1`?
M5 PAM: inactive; CHRM4 PAM: inactive; M5 ag: inactive; CHRM4 antagonist: inactive; M4 ag: inactive; CHRM5 antagonist: inactive

How did COc1cccc(CNc2nc(NCC3CC3)nc3ccsc23)c1 do in these assays?
M5 PAM: inactive; CHRM4 PAM: inactive; M5 ag: inactive; CHRM4 antagonist: inactive; M4 ag: inactive; CHRM5 antagonist: 31

Results for O=C(C1=C(O)C(=O)N(CCOCCO)C1c1cccc([N+](=O)[O-])c1)c1cccs1 (configuration not stated) ?
M5 PAM: 22; CHRM4 PAM: inactive; M5 ag: inactive; CHRM4 antagonist: inactive; M4 ag: inactive; CHRM5 antagonist: inactive

Results for Cn1c2ccccc2c(=O)c2ccc(C#CC3(O)CCCCC3)cc21 ?
M5 PAM: inactive; CHRM4 PAM: inactive; M5 ag: inactive; CHRM4 antagonist: inactive; M4 ag: 37; CHRM5 antagonist: inactive

Results for CC1CCN(c2nc3ccccc3n2CC(=O)c2ccccc2)CC1 ?
M5 PAM: inactive; CHRM4 PAM: inactive; M5 ag: inactive; CHRM4 antagonist: 58; M4 ag: inactive; CHRM5 antagonist: inactive

Results for COc1ccc(/C=C(/NC(=O)c2ccco2)C(=O)Nc2cccc(C(=O)O)c2)cc1 ?
M5 PAM: inactive; CHRM4 PAM: inactive; M5 ag: inactive; CHRM4 antagonist: inactive; M4 ag: inactive; CHRM5 antagonist: inactive

Results for CC(C)N(CC#CCC(O)(c1ccccc1)c1ccccc1)CCO ?
M5 PAM: inactive; CHRM4 PAM: inactive; M5 ag: inactive; CHRM4 antagonist: inactive; M4 ag: inactive; CHRM5 antagonist: inactive

What do the screens show for `Cc1ccc(Cn2c(N/N=C/c3ccncc3)nc3c2c(=O)n(C)c(=O)n3C)cc1`?
M5 PAM: inactive; CHRM4 PAM: inactive; M5 ag: inactive; CHRM4 antagonist: inactive; M4 ag: inactive; CHRM5 antagonist: inactive

How did COc1ccccc1CCC(=O)Nc1ccc2c(c1)c(=O)n(C)n2Cc1cccc(C(F)(F)F)c1 do in these assays?
M5 PAM: inactive; CHRM4 PAM: inactive; M5 ag: inactive; CHRM4 antagonist: inactive; M4 ag: inactive; CHRM5 antagonist: inactive

What do the screens show for `Cc1csc2c(N3CCN(C(=S)Nc4ccc(F)cc4F)CC3)ncnc12`?
M5 PAM: inactive; CHRM4 PAM: inactive; M5 ag: inactive; CHRM4 antagonist: inactive; M4 ag: inactive; CHRM5 antagonist: 29

How did O=C1CC(=O)N(CCNc2ncc(C(F)(F)F)cc2Cl)C(=O)N1 do in these assays?
M5 PAM: inactive; CHRM4 PAM: inactive; M5 ag: inactive; CHRM4 antagonist: inactive; M4 ag: inactive; CHRM5 antagonist: inactive

Results for COc1ccccc1OCc1ccc(C(=O)N2CCOCC2)o1 ?
M5 PAM: inactive; CHRM4 PAM: inactive; M5 ag: inactive; CHRM4 antagonist: inactive; M4 ag: inactive; CHRM5 antagonist: inactive

Results for Cc1ccc(Nc2ncc3c(n2)CC(c2ccco2)CC3=O)c(C)c1 (configuration not stated) ?
M5 PAM: inactive; CHRM4 PAM: 29; M5 ag: inactive; CHRM4 antagonist: inactive; M4 ag: inactive; CHRM5 antagonist: inactive

How did O=C(NCC(F)(F)F)c1ccc2sc([C@@H]3O[C@H](CO)[C@H](O)[C@H](O)[C@H]3O)nc2c1 do in these assays?
M5 PAM: inactive; CHRM4 PAM: inactive; M5 ag: inactive; CHRM4 antagonist: inactive; M4 ag: inactive; CHRM5 antagonist: inactive

How did CN1CCC(C2(O)c3ccccc3CSc3sccc32)CC1 (configuration not stated) do in these assays?
M5 PAM: inactive; CHRM4 PAM: inactive; M5 ag: inactive; CHRM4 antagonist: inactive; M4 ag: inactive; CHRM5 antagonist: inactive

Results for CC1(C(=O)Nc2cccc(C#N)c2)CCN1C(=O)Cc1ccc(-c2ccccc2)cc1 (configuration not stated) ?
M5 PAM: inactive; CHRM4 PAM: inactive; M5 ag: inactive; CHRM4 antagonist: inactive; M4 ag: inactive; CHRM5 antagonist: inactive

How did CCN(Cc1ccncc1)C(=O)C(CO)c1ccccc1 (configuration not stated) do in these assays?
M5 PAM: inactive; CHRM4 PAM: inactive; M5 ag: inactive; CHRM4 antagonist: 89; M4 ag: inactive; CHRM5 antagonist: 87

How did N#C/C(=C\c1ccc(N2CCCCC2)o1)C(=O)Nc1cccc(Br)c1 do in these assays?
M5 PAM: inactive; CHRM4 PAM: inactive; M5 ag: 60; CHRM4 antagonist: 32; M4 ag: 47; CHRM5 antagonist: 59

What do the screens show for `CC(C)(C)NC(=O)C(c1ccncc1)n1c(-c2ccc(C(F)(F)F)cc2)nc2ccccc21` (configuration not stated)?
M5 PAM: inactive; CHRM4 PAM: inactive; M5 ag: inactive; CHRM4 antagonist: inactive; M4 ag: inactive; CHRM5 antagonist: inactive

Results for COC(=O)c1ccc2c(c1)C(C)(C)C(/C=C/c1ccc(O)cc1)=[N+]2C ?
M5 PAM: inactive; CHRM4 PAM: inactive; M5 ag: inactive; CHRM4 antagonist: inactive; M4 ag: inactive; CHRM5 antagonist: inactive

What do the screens show for `Cc1c(CCOC(=O)C23CC4CC(CC(C)(C4)C2)C3)sc[n+]1Cc1ccccc1`?
M5 PAM: inactive; CHRM4 PAM: inactive; M5 ag: inactive; CHRM4 antagonist: 69; M4 ag: inactive; CHRM5 antagonist: 98
